Columns and labels:
[1] = target: T1, PPARγ (Homo sapiens, UniProt P37231); assay: Cell-based PPARγ transactivation assay; details: for Maximal efficacy: compared to the reference full agonist (2, MRL20); for EC50: read-out: Cell-based EC50, Cos-1 cells, 3xPPRE luciferase reporter, full-length PPARγ, 24 h, dose-response
T1 sequence (P37231 1-505): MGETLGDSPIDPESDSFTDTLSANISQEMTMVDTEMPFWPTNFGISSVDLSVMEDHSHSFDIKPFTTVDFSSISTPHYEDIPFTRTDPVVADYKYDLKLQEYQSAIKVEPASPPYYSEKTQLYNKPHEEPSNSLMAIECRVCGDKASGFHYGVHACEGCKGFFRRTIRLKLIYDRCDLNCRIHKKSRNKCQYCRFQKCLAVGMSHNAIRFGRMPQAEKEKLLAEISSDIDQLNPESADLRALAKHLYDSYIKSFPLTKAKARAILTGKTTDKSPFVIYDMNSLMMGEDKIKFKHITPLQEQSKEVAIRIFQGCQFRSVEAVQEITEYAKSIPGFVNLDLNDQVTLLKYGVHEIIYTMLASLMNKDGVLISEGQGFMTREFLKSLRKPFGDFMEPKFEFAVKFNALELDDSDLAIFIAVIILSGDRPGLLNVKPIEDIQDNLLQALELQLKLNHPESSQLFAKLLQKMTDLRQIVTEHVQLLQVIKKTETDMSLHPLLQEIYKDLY
Outline: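 Cos-1 cells, trypsinized, bulk reverse-transfected 24 h (FuGene6, lipid:DNA 3:1; DMEM + 10% FBS) with 1.5 μg 3xPPRE luciferase reporter plus 1.5 μg full-length PPARγ (pSport6). Replated at 10,000 cells/well, 4 h at 37°C, 5% CO2. Ten-point serial dilution, 5 μM – 200 pM, in triplicate, then 24 h. One-step luciferase reagent, luminescence read. Activity taken as fold over DMSO. Partial and full agonist controls, DMSO negative. EC50 from curve fit.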

[2] = target: T2, PPARγ LBD (Homo sapiens, UniProt P37231); assay: Fluorescence polarization; assay type: binding; details: read-out: FP Assay IC50; recombinant PPARγ LBD, 5 nM Fluoromone Green ligand, 25°C, 2 hours
T2 sequence (P37231 238-503 limits assumed): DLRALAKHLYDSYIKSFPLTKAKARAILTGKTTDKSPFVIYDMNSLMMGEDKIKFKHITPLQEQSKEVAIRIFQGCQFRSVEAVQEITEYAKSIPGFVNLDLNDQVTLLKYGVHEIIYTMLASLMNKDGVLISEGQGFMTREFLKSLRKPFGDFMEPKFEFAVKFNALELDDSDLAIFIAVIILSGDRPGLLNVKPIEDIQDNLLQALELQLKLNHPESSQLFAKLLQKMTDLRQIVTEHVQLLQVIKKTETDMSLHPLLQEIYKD
Outline: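 Competitive FP binding run per kit instructions. 20 ng recombinant PPARγ LBD plus 5 nM Fluoromone Green probe, mixed with an equal volume of screening buffer holding DMSO or test compound. Incubated 2 h at 25°C. Polarization read at 485 nm excitation and 535 nm emission. Rosiglitazone used as positive competitor. IC50 from dose-response curve fit.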

Structure (SMILES)	Maximal efficacy [1] [%]	EC50 [1] [µM]	IC50 [2] [µM]
COc1ccc(-c2nn(-c3ccccc3)cc2/C=C2/SC(=S)N(CCC(=O)O)C2=O)c(C)c1 [Compound 3]	44.41	0.283	0.152
CCOc1ccc2nc(N3C(=O)C(O)=C(C(=O)c4ccco4)C3c3ccco3)sc2c1 (stereo not drawn) [Compound 6]	37.04	1.2	3
COc1ccc2nc(N3C(=O)C(O)=C(C(=O)c4ccco4)C3c3ccc(C)o3)sc2c1 (stereo not drawn) [Compound 7]	41.14	5	5
Cc1ccc2nc(N3C(=O)C(O)=C(C(=O)c4ccc(C)o4)C3c3ccco3)sc2c1 (stereo not drawn) [Compound 8]	45.76	18	22

Other lines, results leading:

Maximal efficacy [1] [%]	EC50 [1] [µM]	IC50 [2] [µM]	Structure (SMILES)
64.11	0.181	0.173	CCn1cnc2c1c(=O)n(Cc1cccc([N+](=O)[O-])c1)c(=O)n2Cc1ccccc1 [Compound 4]
44.71	1.2	2	CC(=O)N1N=C(c2ccccc2)CC1c1cn(Cc2ccccc2)c2ccccc12 (stereo not drawn) [Compound 5]

Source: paper PMC3517154 (ChemMedChem, 2011)
